Assay results from different studies.
RET: Proto-oncogene tyrosine-protein kinase receptor Ret (RET, Homo sapiens, UniProt P07949)
RET V804M: Proto-oncogene tyrosine-protein kinase receptor Ret (RET, Homo sapiens, UniProt P07949, V804M)
RET V804L: Proto-oncogene tyrosine-protein kinase receptor Ret (RET, Homo sapiens, UniProt P07949, V804L)
RET M918T: Proto-oncogene tyrosine-protein kinase receptor Ret (RET, Homo sapiens, UniProt P07949, M918T)

CN(c1nccc(-c2cnn3ncccc23)n1)C1CC1
remaining binding (RET; binding; 1 µM): 84%

O=C(NCC1CCOCC1)c1n[nH]cc1NC(=O)c1c(F)cccc1F
remaining binding (RET V804M; binding; competition with immobilised ligand; 1 µM): 90%

Nc1ncc2c(n1)-c1c([nH]c3ccc(C#CC4CC4)cc13)CCCC2
remaining binding (RET; binding; competition with immobilised ligand; 1 µM): 91%

COc1cnc(Nc2cccc(S(N)(=O)=O)c2)nc1N1CCN(c2ccccc2)C(=O)C1
remaining binding (RET; binding; competition with immobilised ligand; 1 µM): 90%

c1cncc(-c2cccc(Nc3nccc(NC4CCCCC4)n3)c2)c1
remaining binding (RET V804L; binding; competition with immobilised ligand; 10 µM): 10%

COc1cc(-c2cn(C3CCc4ccccc4N(CC(F)(F)F)C3=O)nn2)ccc1-n1ccc(C)n1 (centres unmarked)
remaining binding (RET M918T; cell-free assay; competition with immobilised ligand; 1 µM): 100%

CC1CCCN1c1nccc(-c2cnn3ncccc23)n1 (centres unmarked)
remaining binding (RET; binding; 1 µM): 100%

O=C(c1ccc(Nc2nccc(-c3cc4ccccc4s3)n2)cc1)N1CCC(N2CCCC2)CC1
remaining binding (RET; binding; competition with immobilised ligand; 1 µM): 85%

N#CC1(c2ccccn2)CCN(Cc2cc(C(=O)N3CCCC3)c(=O)n3ccccc23)CC1
remaining binding (RET M918T; cell-free assay; competition with immobilised ligand; 1 µM): 88%

CN(C)c1nccc(-c2cnn3ncccc23)n1
remaining binding (RET V804M; binding; 1 µM): 100%

CN1CCN(c2ccc(Nc3nccc(-c4cccc([N+](=O)[O-])c4)n3)cc2C(F)(F)F)CC1
remaining binding (RET M918T; binding; 10 µM): 34%

C=CC(=O)N1CCC(C(=O)NCC(=O)N2CCN(c3nc(-c4cnc(N)nc4C(F)F)nc(N4CCOCC4)n3)CC2)CC1
remaining binding (RET; binding; competition with immobilised ligand; 1 µM): 94%

Cc1cc(-n2nc(Cc3cc(F)cc(C(F)(F)F)c3)nc2C)ccc1C(N)=O
remaining binding (RET; cell-free assay; competition with immobilised ligand; 1 µM): 96%

O=C(c1ccc(Nc2ncc(Cl)c(-c3cc4ccccc4s3)n2)cc1)N1CCC(N2CCCC2)CC1
remaining binding (RET M918T; binding; competition with immobilised ligand; 1 µM): 13%

C[C@H]1CCN(c2nccc(-c3cnn4ncccc34)n2)C1
remaining binding (RET; binding; 1 µM): 97%

CNC(=O)[C@@H]1CC[C@@H](n2c(-c3ccc4cnccc4c3)nc3ccc(C(=O)NCc4cccc(C(N)=O)c4)cc32)C1
remaining binding (RET V804L; binding; competition with immobilised ligand; 1 µM): 94%

O=C(NCCCN1CCOCC1)c1ccc(Nc2nccc(-c3cc4ccccc4s3)n2)cc1
remaining binding (RET; binding; competition with immobilised ligand; 1 µM): 55%

C[C@@H](c1ccc(-n2cnc3c(N)ncnc32)cc1)N1CCc2nn(C)c(Cc3ccccc3)c2C1=O
remaining binding (RET V804M; binding; competition with immobilised ligand; 0.1 µM): 80%

COc1ncc2cc3ccccc3nc2c1C#N
remaining binding (RET V804M; cell-free assay; competition with immobilised ligand; 5 µM): 98%

Cc1cnc(Nc2ccc(C(=O)N3CCC(N4CCCC4)CC3)cc2)nc1-c1cc2ccccc2s1
remaining binding (RET M918T; binding; competition with immobilised ligand; 1 µM): 5.2%

COc1cnc(Nc2cccc(S(N)(=O)=O)c2)nc1N1CCN(c2ccccc2)CC1
remaining binding (RET; binding; competition with immobilised ligand; 1 µM): 64%

F[C@@H]1CCN(c2nccc(-c3cnn4ncccc34)n2)C1
remaining binding (RET V804M; binding; 1 µM): 72%

O=C(Nc1c[nH]nc1C(=O)NC1CCNCC1)c1cc(F)cc(F)c1
remaining binding (RET; binding; competition with immobilised ligand; 1 µM): 100%

O=C(N[C@H]1CCCCC/C=C\C2C[C@@]2(C(=O)O)NC(=O)[C@@H]2C[C@@H](Oc3ccncc3)CN2C1=O)OC1CCCC1 (some centres unmarked)
remaining binding (RET V804M; binding; competition with immobilised ligand; 1 µM): 100%

N[C@@H]1CCN(c2nccc(-c3cnn4ncccc34)n2)C1
remaining binding (RET; binding; 1 µM): 100%

O=C(Nc1cnc(Oc2ccc(F)cc2)nc1)N1CCc2ncccc2[C@@H]1c1ccc(F)cc1
remaining binding (RET M918T; cell-free assay; competition with immobilised ligand; 1 µM): 95%

CCN1CCN(Cc2ccc(C(=O)Nc3ccc(C)c(Oc4ccc5c(c4)CC(=O)N5)c3)cc2C(F)(F)F)CC1
remaining binding (RET M918T; binding; competition with immobilised ligand; 1 µM): 40%

CC(C)CC(=O)N1CCc2nc(-c3ccc(Br)cc3)nc(N(C)Cc3ccccc3)c2C1
remaining binding (RET V804M; cell-free assay; competition with immobilised ligand; 0.1 µM): 82%

O=C(NCCCN1CCOCC1)c1ccc(Nc2ncc(Cl)c(-c3ccc(Cl)s3)n2)cc1
remaining binding (RET V804M; binding; competition with immobilised ligand; 1 µM): 15%

CN(C)c1nccc(-c2cnc3ncccn23)n1
remaining binding (RET; binding; 1 µM): 91%

CCc1ccccc1C(=O)Nc1n[nH]c2c(C)c(F)c(C3C(C#N)=C(C)N(C)C(C)=C3C#N)cc12
remaining binding (RET V804L; cell-free assay; competition with immobilised ligand; 1 µM): 25%

Cc1cnn2ncc(-c3ccnc(N(C)C)n3)c2c1
remaining binding (RET M918T; binding; 1 µM): 100%

CN1CCN(c2ccc(Nc3nccc(-c4ccccc4)n3)cc2C(F)(F)F)CC1
remaining binding (RET V804L; binding; 10 µM): 40%

CNC(=O)c1ccc(Nc2ncc(C(F)(F)F)c(NCc3nccnc3N(C)S(C)(=O)=O)n2)cc1
remaining binding (RET V804M; cell-free assay; competition with immobilised ligand; 0.1 µM): 30%

O=C(c1ccc(Nc2ncc(Cl)c(-c3ccc(Cl)s3)n2)cc1)N1CCC(N2CCCC2)CC1
remaining binding (RET M918T; binding; competition with immobilised ligand; 1 µM): 8.4%
